Measured values published in ChEMBL document CHEMBL3352378, “Novel carbazole inhibits phospho-STAT3 through induction of protein-tyrosine phosphatase PTPN6” (J Med Chem, 2014).
Active and inactive are the calls of the source. The rule behind the calls is not given here.

Target: Signal transducer and activator of transcription 3 (Homo sapiens) (UniProt P40763)
Test: Inhibition of STAT3C-mediated transcription in human Hs578T cells at 1 uM after 24 hrs by luciferase reporter gene assay
Type: cell-based
Conditions: Hs-578T
Summary of the method: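 HS578T cells co-transfected with a constitutively active STAT3 (STAT3C) expression vector and the APRE-Luc reporter. Treated at 1 μM for 24 h, with JAK2 inhibitor AZD1480 for comparison. Luciferase measured; mean ± SD of triplicates.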

Sequence of Signal transducer and activator of transcription 3 (Homo sapiens) (P40763 whole entry): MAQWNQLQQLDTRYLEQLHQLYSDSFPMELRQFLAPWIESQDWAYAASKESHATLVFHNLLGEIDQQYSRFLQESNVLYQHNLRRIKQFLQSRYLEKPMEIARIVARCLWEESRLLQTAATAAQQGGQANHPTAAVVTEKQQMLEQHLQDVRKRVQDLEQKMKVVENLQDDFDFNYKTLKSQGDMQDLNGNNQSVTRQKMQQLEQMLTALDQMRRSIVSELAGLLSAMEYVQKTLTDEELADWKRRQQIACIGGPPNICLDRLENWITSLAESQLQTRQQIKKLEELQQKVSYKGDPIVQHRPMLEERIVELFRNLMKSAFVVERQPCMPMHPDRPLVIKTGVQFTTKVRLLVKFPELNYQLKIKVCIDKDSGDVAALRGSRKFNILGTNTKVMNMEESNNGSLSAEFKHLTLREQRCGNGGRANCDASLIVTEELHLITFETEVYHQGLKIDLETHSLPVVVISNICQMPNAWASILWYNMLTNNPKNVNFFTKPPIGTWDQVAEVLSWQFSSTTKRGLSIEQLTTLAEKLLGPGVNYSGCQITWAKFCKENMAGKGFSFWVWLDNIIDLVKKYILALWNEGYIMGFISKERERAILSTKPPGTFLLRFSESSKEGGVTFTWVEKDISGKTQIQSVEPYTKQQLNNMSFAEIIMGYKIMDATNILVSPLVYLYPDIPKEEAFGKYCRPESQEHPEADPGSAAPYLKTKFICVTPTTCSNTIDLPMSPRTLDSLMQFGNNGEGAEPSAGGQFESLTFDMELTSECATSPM

For Cc1cc(Nc2nc(N[C@@H](C)c3ncc(F)cn3)ncc2Cl)[nH]n1, the inhibition was “Active”.
